Among the data in ChEMBL document CHEMBL2062460, “Disubstituted thiourea derivatives and their activity on CNS: synthesis and biological evaluation” (Eur J Med Chem, 2012) are CC50, EC50 and MIC values, retold here.

A short description of series [1]: Cytotoxicity against human MT4 cells after 96 hrs by MTT assay. The class given is cell-based.
Series [2] relates to Human immunodeficiency virus 1. The experiment in a line: Antiviral activity against HIV1 infected in human MT4 cells assessed as virus-induced cytopathogenicity after 4 days by MTT assay. The class given is functional, organism-based. Particulars: Human immunodeficiency virus 1, MT4, 96 h. For orientation: Cytopathic effects are the visible damage that an infection or toxin causes in cultured cells.

Series [3] has as its system Staphylococcus aureus. The series can be described thus: Antibacterial activity against Staphylococcus aureus NCTC 4163 after 18 hrs by twofold serial agar dilution technique. Particulars: NCTC 4163, 18 h. The class given is functional. The method, boiled down: (§1)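 Twofold serial agar dilution on Mueller–Hinton II agar, following CLSI guidelines. Compounds were dissolved in methanol or DMSO and tested at final agar concentrations of 3.125–400 µg/mL. Final inoculum was 10^4 CFU/mL.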
In general terms: In agar dilution, organisms are placed on agar that contains the substance at set levels.

The test system of series [4] is Staphylococcus aureus. The series can be described thus: Antibacterial activity against Staphylococcus aureus ATCC 25923 after 18 hrs by twofold serial agar dilution technique. The class given is functional. Particulars: ATCC 25923, 18 h. The method, boiled down: as §1
Series [5] relates to Staphylococcus aureus. The experiment in a line: Antibacterial activity against Staphylococcus aureus ATCC 6538 after 18 hrs by twofold serial agar dilution technique. The conditions noted are these: ATCC 6538, 18 h. In kind it is functional. The method, boiled down: as §1
For series [6], the system named is Staphylococcus aureus. The experiment in a line: Antibacterial activity against Staphylococcus aureus ATCC 29213 after 18 hrs by twofold serial agar dilution technique. The class given is functional. The conditions noted are these: ATCC 29213, 18 h. The method, boiled down: as §1
In series [7] the test system is Staphylococcus epidermidis. The experiment in a line: Antibacterial activity against Staphylococcus epidermidis ATCC 12228 after 18 hrs by twofold serial agar dilution technique. In kind it is functional. Particulars: ATCC 12228, 18 h. The method, boiled down:
as §1

In the next series the test system is Bacillus subtilis. The experiment in a line: Antibacterial activity against Bacillus subtilis ATCC 6633 after 18 hrs by twofold serial agar dilution technique. In kind it is functional. Particulars: ATCC 6633, 18 h.
For a further series, the system named is Bacillus cereus. The series can be described thus: Antibacterial activity against Bacillus cereus ATCC 11778 after 18 hrs by twofold serial agar dilution technique. In kind it is functional. The conditions noted are these: ATCC 11778, 18 h.
Another series relates to Enterococcus hirae. The experiment in a line: Antibacterial activity against Enterococcus hirae ATCC 10541 after 18 hrs by twofold serial agar dilution technique. In kind it is functional. Particulars: ATCC 10541, 18 h.
The test system of series [8] is Micrococcus luteus. The series can be described thus: Antibacterial activity against Micrococcus luteus ATCC 9341 after 18 hrs by twofold serial agar dilution technique. In kind it is functional. The conditions noted are these: ATCC 9341, 18 h.
In series [9] the test system is Micrococcus luteus. The experiment in a line: Antibacterial activity against Micrococcus luteus ATCC 10240 after 18 hrs by twofold serial agar dilution technique. The class given is functional. Particulars: ATCC 10240, 18 h.

≈ marks a conversion by molar mass, not a printed value.

The CC50 is the concentration giving 50% cytotoxicity. High values mean lower toxicity to the cells, low ones greater toxicity to the cells. For orientation: EC50 means the concentration needed to bring the measured effect to its halfway point. Regarding `S=C(Nc1ccc(Cl)c(Cl)c1)Nc1nc[nH]n1`, in [1], half-maximal cytotoxicity (CC50 at 96 h) was put at 47 µM. Further, the concentration giving a half-maximal response (EC50) in series [2] is more than 47 µM.

Turning to `COc1ccc(NC(=S)Nc2nc[nH]n2)cc1`, the 50% cytotoxic concentration (CC50) at 96 h in [1] was more than 100 µM. The concentration giving a half-maximal response (EC50) in series [2] is more than 100 µM.

In the case of `O=C(NC(=S)Nc1nc[nH]n1)c1ccccc1`, the cytotoxic concentration (CC50) at 96 h in series [1] was more than 100 µM. Moreover, the EC50 in series [2] is more than 100 µM.

One may read the MIC as the smallest concentration in the dilution series that meets the test's criterion for growth inhibition. Read a high MIC as a need for much substance. In the case of `O=C(O)c1cn(C2CC2)c2cc(N3CCNCC3)c(F)cc2c1=O` [CIPROFLOXACIN], the MIC was 0.5 µg/mL (≈ 1.51 µM) against Staphylococcus aureus [3]; 0.5 µg/mL (≈ 1.51 µM) in the series on Staphylococcus aureus [4]; 0.5 µg/mL (≈ 1.51 µM) in the series with Staphylococcus aureus [5]; 0.5 µg/mL (≈ 1.51 µM) in the series with Staphylococcus aureus [6]; 0.5 µg/mL (≈ 1.51 µM) in series [7]; less than 0.125 µg/mL with Bacillus subtilis. In addition, the minimum inhibitory concentration (MIC) against Bacillus cereus came out at 0.5 µg/mL (≈ 1.51 µM); against Enterococcus hirae, 4 µg/mL (≈ 12.1 µM); against Micrococcus luteus [8], 2 µg/mL (≈ 6.04 µM); with Micrococcus luteus [9], 1 µg/mL (≈ 3.02 µM).
